# Screening results (PubChem)
# Myeloid diff 2 – compounds promoting myeloid differentiation. ER-HoxA9 myeloid progenitors, lysozyme-GFP differentiation, flow cytometry. calls only at 10 µM. actives 1% (n = 360,000). AID 624256;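 active means normalized GFP-positive differentiation at or above the plate's own cutoff, the solvent-only control mean plus 3 SD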;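 further: cells exposed to compound for four days before flow analysis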
# Exocytosis inh – lytic granule exocytosis inhibition | inhibition, % at 10 µM | TALL-104 LAMP-1 surface exposure, flow cytometry; cells stimulated with thapsigargin and PMA | actives 0.66% (n = 360,000);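 active means inhibition above about 55%, limit read from the data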
# ATG4B inh – blocks human ATG4B protease cleavage of LC3 substrate; actives 0.51% (n = 340,000); ATG4B cleavage of LC3-PLA2, NBD-HPC fluorescence, 1 h; inhibition, % at 8.33 µM; in the data active means inhibition above about 40%
# Target sequence (Q9Y4P1 whole entry, looked up): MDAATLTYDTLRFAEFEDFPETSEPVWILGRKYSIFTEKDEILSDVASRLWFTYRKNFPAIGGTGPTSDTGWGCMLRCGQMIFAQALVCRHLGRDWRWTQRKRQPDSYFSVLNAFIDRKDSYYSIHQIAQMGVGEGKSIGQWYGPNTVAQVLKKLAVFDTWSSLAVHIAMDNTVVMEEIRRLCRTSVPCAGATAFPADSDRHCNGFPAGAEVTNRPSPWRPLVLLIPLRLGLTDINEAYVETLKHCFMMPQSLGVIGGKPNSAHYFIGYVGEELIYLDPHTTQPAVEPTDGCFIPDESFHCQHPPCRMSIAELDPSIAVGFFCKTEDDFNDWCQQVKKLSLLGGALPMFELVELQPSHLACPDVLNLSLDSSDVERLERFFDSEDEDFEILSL
# Arrestin-AP2 inh – human beta-arrestin and AP2 interaction inhibition; FITC-arrestin peptide / GST-AP2 beads, flow cytometry; AP2 beta2 appendage carries R879A mutation; inhibition, % at 10 µM; actives 0.31% (n = 340,000); AID 504490;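 active means inhibition above a set limit, near 3 SD of compounds lacking own fluorescence, cut at about 54% in these data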;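 further: plate controls were DMSO wells for no effect and 5 µM unlabelled arrestin peptide for full effect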
#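 Measured by: flow cytometry, FL1 (488/535 nm); Material: AP2 appendage R879A on GSH beads; Evaluation: percent response; Timing: pre-incubation 12 min, peptide binding 1 h, room temperature; Also added: 50 nM FITC-arrestin peptide; Medium: PBS with 0.05% Tween 20 and 0.1% BSA.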
# ABCB6 inh 2 – human ABCB6 transporter inhibition; Q9NP58; K562-ABCB6 porphyrin accumulation, flow cytometry, 1 h; hits give low values; fluorescence ratio to DMSO, % at 10 µM; actives 0.19% (n = 360,000); AID 602162;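 active means fluorescence ratio to DMSO below 75%, the collection mean minus 3 SD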;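 further: signal is porphyrin accumulated inside mitochondria; 100% equals median channel fluorescence of DMSO control wells; lower ratio means ABCB6 inhibition with less porphyrin fluorescence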
# NRP1-CendR mod – NRP-1/CendR interaction modulation. actives 0.85% (n = 360,000). FAM-RPARPAR peptide binding to NRP-1, fluorescence polarization. O14786. inhibition, % at 25 µM;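 active means inhibition or corrected inhibition above about 18%, plus a signal ratio from 0.5 to 1.5, limit read from the data, passing the limit was not always enough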
# Myeloid diff – compounds promoting myeloid differentiation. shares compounds with Myeloid diff 2. ER-HoxA9 myeloid progenitors, GFP/Mac1 double-positive flow. calls only. actives 2% (n = 2,300). AID 651706;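 active means share of green or green-and-red cells above 9 and 9% in run 1 or 4 and 3% in run 2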
# GFP autofluor – compound fluorescence in myeloid differentiation counter-screen | shares compounds with Myeloid diff 2 | ER-HoxA9 myeloid progenitors, no estrogen, GFP autofluorescence flow cytometry; vehicle wells 0%, positive control 100% | fluorescence response, % (no concentration beside the values) | actives 7.4% (n = 2,300) | AID 651707;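 active means over 5% cells positive for green fluorescent reporter, or over 2% positive for both it and APC stain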;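 further: range taken on the double positive population between DMSO and positive control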
# An asterisk follows results filed as active; i = inactive; ? = inconclusive; nt = no result given; + = active, no number. Most compounds without a hit are left out; they make up all but 3.3% or so of the library.
SMILES,Myeloid diff 2,Exocytosis inh,ATG4B inh,Arrestin-AP2 inh,ABCB6 inh 2,NRP1-CendR mod,Myeloid diff,GFP autofluor
O=C(c1ccc2c3c(cccc13)CC2)C1CCCN(Cc2cccnc2)C1 (centres undefined),i,-3,-6,9,98,-6,nt,nt
COC(=O)c1cc(S(=O)(=O)N2c3ccccc3CC2C)c[nH]1 (centres undefined),i,12,1,29,93,8,nt,nt
COc1ccc(C(=O)NNC(=O)CCC(=O)NNC(=O)c2ccc(OC)cc2)cc1,i,11,3,4,99,-7,nt,nt
O=C(COC(=O)Cc1ccc(Cl)cc1Cl)NCCC1=CCCCC1,i,-3,-3,8,102,-12,nt,nt
C[C@@H]1NC(=O)c2cc([N+](=O)[O-])cc(I)c2OCC[C@@H](C(N)=O)NC(=O)[C@H](CCCCN)NC1=O,i,1,-1,-18,99,4,nt,nt
CC(C)c1ccc(S(=O)(=O)N(C)C2(C)CCS(=O)(=O)C2)cc1 (centres undefined),i,18,-5,-15,104,-2,nt,nt
C=CCn1c(SCC(=O)O)nnc1-c1cccs1,i,24,5,3,98,-4,nt,nt
COCCCn1c(SCC(=O)OC2CCCCC2)nnc1-c1cccs1,i,-4,4,1,104,-4,i,0
O=S(=O)(/C=C/c1ccccc1)Oc1ccccc1,i,-5,0,-3,97,20,nt,nt
CCN1CCN(S(=O)(=O)c2ccc(Cl)c(C(=O)NC3CCCC3)c2)CC1,i,-3,6,27,90,8,nt,nt
COc1ccc(N2CCN(C(=O)CSc3nnc(CNc4ccccc4)o3)CC2)cc1,i,-2,-3,22,99,-11,i,1
COc1cc(CC(=O)OCC(=O)N(C)C2CCCCC2)cc(OC)c1OC,i,1,-7,3,94,7,nt,nt
Cc1ccc(Cn2c(=O)n(-c3ccccc3)c(=O)c3ccc(C(=O)NCc4ccco4)cc32)cc1,i,1,-10,3,96,-24,i,2
COc1ccc(N(C(C)C(=O)NCCSCc2cccc(Cl)c2)S(C)(=O)=O)cc1 (centres undefined),i,27,-3,45,94,7,nt,nt
COc1ccc(S(=O)(=O)N2CCN(Cc3cccc(OC)c3)CC2)cc1,i,-7,-5,7,98,5,nt,nt
COc1ccc(C(=O)/C=C/c2ccc(OC)c(CN3CCOCC3)c2)cc1,?,0,-6,-3,93,2,nt,nt
Cc1ccc(NS(=O)(=O)c2ccc(NC(=O)CSc3ccc(Cl)cc3)cc2)c(C)c1,i,0,-7,3,91,0,nt,nt
O=C(COC(=O)c1ccccc1OCc1ccc(Cl)cc1)NCC1CCCO1 (centres undefined),i,-23,1,-3,96,15,nt,nt
CSc1cccc(NC(=O)c2ccc(Cl)nc2)c1,i,-3,-1,18,103,-22,i,0
Cc1nc(SCC(=O)N2CCOCC2)c2c(=O)n(C)c(=O)n(C)c2n1,i,0,-1,21,94,-13,nt,nt
COc1ccc(S(=O)(=O)Nc2cccc(-c3ccc4nncn4n3)c2)cc1,i,-2,6,1,97,-4,i,0
CCOc1ccc(CN2C(=O)c3ccccc3C2=O)cc1C(=O)NC1CC(C)(C)NC(C)(C)C1,i,1,0,-10,112,13,i,98*
CC(C)(C)c1cc(C(=O)NN)n(Cc2ccc(F)cc2)n1,i,12,-11,34,97,4,nt,nt
O=C(C1CCC(=O)N(C2CC2)C1)N1CCC(Oc2cccc(F)c2)CC1 (centres undefined),i,-1,1,5,107,11,nt,nt
CCN(Cc1ccccc1)C(=O)C1CCN(C/C(C)=C/c2ccccc2)CC1,i,-4,-4,19,99,4,i,0
SMILES,Myeloid diff 2,Exocytosis inh,ATG4B inh,Arrestin-AP2 inh,ABCB6 inh 2,NRP1-CendR mod,Myeloid diff,GFP autofluor
C[C@]12c3[nH]c4ccccc4c3CCN1C(=O)C(CC(=O)NCCCn1ccnc1)C[C@@H]2C(=O)N1CCOCC1 (some centres undefined),i,-3,1,-5,95,7,nt,nt
Cc1ccccc1-n1nnnc1SCC(=O)NCC1(N2CCOCC2)CCCCC1,i,6,-2,0,95,-10,nt,nt
O=C(CSc1nc2ccccc2c(=O)n1CCCN1CCOCC1)Nc1ccc(Br)cc1,i,-3,-5,-5,91,14,nt,nt
Clc1ccc2nc(-c3ccccc3)cn2c1,i,-2,-1,-8,95,4,nt,nt
CCOc1ccc(NC(=O)c2cccc3ccccc23)cc1,+,10,-3,-5,100,2,i,0
COc1ccc(Cn2c(=N)c(C(=O)NCC3CCCO3)cc3c(=O)n4ccccc4nc32)cc1 (centres undefined),i,-5,-5,-5,108,-17,i,0
CCCCNC(=O)CC(=O)Nc1ccccc1C(=O)O,i,-2,-7,-12,92,1,nt,nt
O=C(CSc1ncnc2nc[nH]c12)c1ccc2ccccc2c1,+,-6,9,-16,100,-16,i,0
c1ccc(C2=Nc3ccccc3OC2)cc1,i,-2,-6,0,91,-1,i,0
COc1ccc(NC(C)=O)cc1NC(=O)c1ccc(C#N)cc1,i,2,2,22,99,6,nt,nt
CCS(=O)(=O)Nc1ccc(-c2cc(-c3ccccc3)c3cc(C)ccc3n2)cc1,i,2,0,0,101,-12,i,0
CCC(COC)NCc1cn(-c2ccc(OC)cc2)nc1-c1cccc(F)c1 (centres undefined),+,1,-30,11,123,-7,i,0
O=C(c1cccc(NC2=NC3CS(=O)(=O)CC3S2)c1)N1CCN(c2cccc(Cl)c2)CC1 (centres undefined),i,6,-7,-6,98,1,nt,nt
Cc1ccc2nc3c(cc2c1)CN(Cc1ccco1)C(=NCC1CCCO1)S3 (centres undefined),i,-1,-8,8,91,-12,i,0
c1ccc(COc2cccc(-c3cc4nc(NCCN5CCOCC5)ccn4n3)c2)cc1,+,4,nt,nt,98,-12,i,0
CC1=CC(=C(C#N)C#N)c2ccccc2N1C,i,-1,-4,13,111,-128,i,2
CCN(CC)CCOc1cc2c(nn1)Oc1ccccc1N2C,i,3,2,-1,101,-6,i,0
